Source: ChEMBL document CHEMBL1127308, “Inhibition of human neutrophil elastase with peptidyl electrophilic ketones. 2. Orally active PG-Val-Pro-Val pentafluoroethyl ketones” (J Med Chem, 1994)
The source made the active and inactive calls. The calls are words filed in the database; no cut-off is given here.

Key:
Rattus norvegicus [1] = assay: In vivo inhibitory activity against HNE-induced pulmonary hemorrhage was determined in rats after oral administration of 50 mg/kg; type: functional
Summary of the method: (§1)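 Rats were dosed orally 45 min before intratracheal instillation of 100 μg HNE. After 1 h, lungs were lavaged with saline, and BAL hemoglobin was measured spectrophotometrically (536–546 nm) against a Hgb standard curve. Percent inhibition was calculated versus vehicle-treated controls, 5–10 rats per group, as mean ± SEM, with one-way ANOVA and Dunnett's test (p ≤ 0.05).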

Neutrophil elastase [2] = target: T1, Neutrophil elastase (Homo sapiens, UniProt P08246); assay: In vitro inhibitory activity against human neutrophil elastase
T1 sequence (P08246 whole entry): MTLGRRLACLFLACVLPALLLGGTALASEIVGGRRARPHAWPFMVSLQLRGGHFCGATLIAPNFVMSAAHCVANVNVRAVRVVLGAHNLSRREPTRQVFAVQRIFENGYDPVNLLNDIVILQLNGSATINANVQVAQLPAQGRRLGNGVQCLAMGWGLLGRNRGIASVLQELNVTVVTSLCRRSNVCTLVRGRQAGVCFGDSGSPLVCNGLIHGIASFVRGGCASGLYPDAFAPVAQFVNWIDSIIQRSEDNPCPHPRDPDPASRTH
Summary of the method: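 HNE was partially purified from human purulent sputum and assayed with MeO-Suc-Ala-Ala-Pro-Val-p-nitroanilide; the assay contained 10% v/v DMSO. Ki was found either from a double-reciprocal plot (four substrate × three inhibitor concentrations) or, assuming competitive inhibition, from three inhibitor concentrations at 0.2 mM substrate (≈Km) using v0/vi = 1 + [I]/Ki,app and Ki = Ki,app/(1 + [S]/Km). Inhibitor was 5–100-fold over enzyme, with no hydration correction.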

[3] = Inhibition of HNE-induced pulmonary hemorrhage when the compound was administered before 30 or 45 min at the dose of 50 mg/kg; orally active; type: functional, organism-based; set-up: dose 50 mg/kg
Rattus norvegicus [4] = assay: In vivo inhibitory activity against HNE-induced pulmonary hemorrhage was determined in rats after oral administration of 45 mg/kg; type: functional; summary of the method: as §1
Neutrophil elastase [5] = target: T1, Neutrophil elastase; assay: In vitro inhibitory activity against human neutrophil elastase was determined at a dose of 45 mg/kg; type: organism-based; set-up: dose 45 mg/kg
[6] = Inhibition of HNE-induced pulmonary hemorrhage when the compound was administered before 30 or 45 min at the dose of 50 mg/kg; not orally active; type: functional, organism-based; set-up: dose 50 mg/kg
Rattus norvegicus [7] = assay: In vivo inhibitory activity against HNE-induced pulmonary hemorrhage was determined in rats after oral administration of 100 mg/kg; type: functional; summary of the method: as §1
[8] = Inhibition of HNE-induced pulmonary hemorrhage when the compound was administered before 30 or 45 min at the dose of 50 mg/kg; Not orally active; type: functional, organism-based; set-up: dose 50 mg/kg
Neutrophil elastase [9] = target: T1, Neutrophil elastase; assay: In vitro inhibitory activity against human neutrophil elastase was determined at a dose of 100 mg/kg; type: organism-based; set-up: dose 100 mg/kg
Cricetinae gen. sp. = assay: In vivo inhibitory activity against HNE-induced pulmonary hemorrhage was determined in hamsters after oral administration of 25 mg/kg; type: functional
Summary of the method: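 Hamsters were dosed orally 30 min (one case 15 min) before intratracheal instillation of 20 or 10 μg HNE. After 1 h, lungs were lavaged with saline, and BAL hemoglobin was read at 536–546 nm against a Hgb standard curve. Inhibition was calculated versus vehicle controls, 6–19 hamsters per group, as mean ± SEM, with ANOVA and Dunnett's test (p ≤ 0.05).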

Neutrophil elastase [10] = target: T1, Neutrophil elastase; assay: In vitro inhibitory activity against human neutrophil elastase […]; set-up: dose 50 mg/kg
[11] = Half life determined from epimerization data at 37 degree C in human blood serum 2; type: ADME, organism-based, Plasma
Summary of the method: (§2)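 The L-L-L or L-L-D diastereomer was held at 37 °C in human blood serum (three individual donors) or human plasma, with a sealed D2O capillary inserted into the NMR tube for lock. Epimerization was followed by 19F NMR spectra, and the half-life was taken from these spectra.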

[12] = Half life determined from epimerization data at 37 degree C in human blood serum 3; type: ADME, organism-based, Plasma; summary of the method: as §2
[13] = Half life determined from epimerization data at 25 degree C in Tween 20 (81 mM); settings: Tween 20 solution (81 mM)
[14] = Half life determined from epimerization data at 25 degree C in buffered saline
[15] = target: T2, Cathepsin G (Homo sapiens) (UniProt P08311); assay: Tested for the ability to inhibit human neutrophil cathepsin G at 0.5 mM
T2 sequence (whole entry): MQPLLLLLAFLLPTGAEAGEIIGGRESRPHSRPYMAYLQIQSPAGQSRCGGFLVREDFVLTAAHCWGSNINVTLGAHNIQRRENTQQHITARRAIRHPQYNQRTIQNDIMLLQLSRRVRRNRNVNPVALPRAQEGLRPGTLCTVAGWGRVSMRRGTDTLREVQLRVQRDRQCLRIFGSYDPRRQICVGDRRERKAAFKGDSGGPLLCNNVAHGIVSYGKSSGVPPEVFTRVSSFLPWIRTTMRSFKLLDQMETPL

Cathepsin B (Bos taurus) = Cathepsin B (Bos taurus) (UniProt P07688); assay: Tested for the ability to inhibit bovine liver cathepsin B at 0.5 mM
[16] = Half life determined from epimerization data at 37 degree C in human blood plasma; type: ADME, organism-based; summary of the method: as §2
Prothrombin (Bos taurus) = Prothrombin (Bos taurus) (UniProt P00735); assay: Tested for the ability to inhibit bovine thrombin at 0.5 mM
Pepsin A (Sus scrofa) = Pepsin A (Sus scrofa) (UniProt P00791); assay: Tested for the ability to inhibit pepsin at 0.2 mM
Sequence of Pepsin A (Sus scrofa) (P00791 60-385 limits assumed): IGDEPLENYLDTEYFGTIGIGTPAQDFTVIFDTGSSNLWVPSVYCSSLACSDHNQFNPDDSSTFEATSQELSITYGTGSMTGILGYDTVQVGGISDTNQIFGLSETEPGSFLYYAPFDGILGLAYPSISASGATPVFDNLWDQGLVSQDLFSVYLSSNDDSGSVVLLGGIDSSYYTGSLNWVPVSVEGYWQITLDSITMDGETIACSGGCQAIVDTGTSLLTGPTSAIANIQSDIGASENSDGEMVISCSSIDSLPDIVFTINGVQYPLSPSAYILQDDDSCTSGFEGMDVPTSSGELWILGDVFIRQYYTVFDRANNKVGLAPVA

[17] = target: T3, Neprilysin (Rattus norvegicus) (UniProt P07861); assay: Tested for the ability to inhibit rat kidney enkephalinase at 0.5 mM
T3 sequence (whole entry): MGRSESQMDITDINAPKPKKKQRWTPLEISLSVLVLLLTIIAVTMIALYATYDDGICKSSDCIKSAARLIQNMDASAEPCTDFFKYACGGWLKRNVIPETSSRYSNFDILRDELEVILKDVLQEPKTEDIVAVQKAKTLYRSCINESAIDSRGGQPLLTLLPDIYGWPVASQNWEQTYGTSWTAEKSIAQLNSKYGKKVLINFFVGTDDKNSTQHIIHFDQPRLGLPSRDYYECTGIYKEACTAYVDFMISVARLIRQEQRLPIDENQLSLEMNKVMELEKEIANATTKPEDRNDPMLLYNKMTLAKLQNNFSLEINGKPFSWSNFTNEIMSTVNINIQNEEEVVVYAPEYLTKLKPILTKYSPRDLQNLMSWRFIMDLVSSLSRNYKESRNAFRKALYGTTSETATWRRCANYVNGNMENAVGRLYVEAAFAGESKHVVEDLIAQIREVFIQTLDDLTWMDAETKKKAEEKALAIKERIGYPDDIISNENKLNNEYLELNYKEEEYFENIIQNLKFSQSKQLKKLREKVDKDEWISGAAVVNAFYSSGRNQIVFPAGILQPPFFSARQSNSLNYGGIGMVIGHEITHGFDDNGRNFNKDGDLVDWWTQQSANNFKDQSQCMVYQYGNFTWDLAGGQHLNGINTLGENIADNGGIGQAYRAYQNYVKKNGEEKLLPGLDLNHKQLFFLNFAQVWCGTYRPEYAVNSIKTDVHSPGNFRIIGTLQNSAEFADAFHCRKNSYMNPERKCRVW

Rattus norvegicus [18] = assay: In vivo inhibitory activity against HNE-induced pulmonary hemorrhage was determined in rats after oral administration of 25 mg/kg; type: functional; summary of the method: as §1
Neutrophil elastase [19] = target: T1, Neutrophil elastase; assay: In vitro inhibitory activity against human neutrophil elastase was determined at a dose of 25 mg/kg; type: organism-based; set-up: dose 25 mg/kg

Ki (Neutrophil elastase [10]) | SMILES | inhibition in vivo at 50 mg/kg (Rattus norvegicus [1]) | Oral activity [3] | Oral activity [8] | inhibition in vivo at 25 mg/kg (Cricetinae gen. sp.) | other results
170 nM | CC(C)C(NC(=O)[C@@H]1CCCN1C(=O)[C@@H](NC(=O)N1CCOCC1)C(C)C)C(=O)C(F)(F)C(F)(F)F (some centres undefined) | 69% | Active | – | 69% | –
25 nM | CC(C)C(NC(=O)[C@@H]1CCCN1C(=O)[C@@H](NC(=O)c1ccc(C(=O)N2CCOCC2)cc1)C(C)C)C(=O)C(F)(F)C(F)(F)F (some centres undefined) | 69% | Active | – | 74% | half-life [11]: 30 min; half-life [12]: 30 min; half-life [13]: 70 min; half-life [14]: > 200 h; inhibition [15]: 15%; inhibition (Cathepsin B (Bos taurus)): < 5%; half-life [16]: 30 min; inhibition (Prothrombin (Bos taurus)): < 5%; inhibition (Pepsin A (Sus scrofa)): 40%; inhibition [17]: < 5%
60 nM | CC(C)[C@H](NC(=O)CN1CCOCC1)C(=O)N1CCC[C@H]1C(=O)N[C@H](C(=O)C(F)(F)C(F)(F)F)C(C)C | 77% | Active | – | – | –
59 nM | CC(C)C(NC(=O)[C@@H]1CCCN1C(=O)[C@@H](NC(=O)C1CCOCC1)C(C)C)C(=O)C(F)(F)C(F)(F)F (some centres undefined) | 71% | Active | – | – | –

The remaining lines, values behind:

SMILES | Ki (Neutrophil elastase [10]) | inhibition in vivo at 50 mg/kg (Rattus norvegicus [1]) | Oral activity [3] | Oral activity [8] | inhibition in vivo at 25 mg/kg (Cricetinae gen. sp.) | other results
CC(C)[C@H](NC(=O)N(C)C)C(=O)N1CCC[C@H]1C(=O)N[C@H](C(=O)C(F)(F)C(F)(F)F)C(C)C | – | 70% | Active | – | – | Ki (Neutrophil elastase [2]): 261 nM
CC(C)[C@H](NC(=O)c1ccco1)C(=O)N1CCC[C@H]1C(=O)N[C@H](C(=O)C(F)(F)C(F)(F)F)C(C)C | – | – | – | – | – | inhibition in vivo at 45 mg/kg (Rattus norvegicus [4]): 44%; Ki (Neutrophil elastase [5]): 190 nM; Oral activity [6]: inactive
CC(C)C(NC(=O)[C@@H]1CCCN1C(=O)[C@@H](NC(=O)c1ccc(C(=O)NS(=O)(=O)c2ccc(Cl)cc2)cc1)C(C)C)C(=O)C(F)(F)C(F)(F)F (some centres undefined) | – | – | – | inactive | – | inhibition in vivo at 100 mg/kg (Rattus norvegicus [7]): -30%; Ki (Neutrophil elastase [9]): 7 nM
CC(C)C(NC(=O)[C@@H]1CCCN1C(=O)[C@@H](NC(=O)c1ccc(C(=O)N2CCN(C(=O)N3CCOCC3)CC2)cc1)C(C)C)C(=O)C(F)(F)C(F)(F)F (some centres undefined) | – | – | – | inactive | 31% | –
CC(C)C(NC(=O)[C@@H]1CCCN1C(=O)[C@@H](NC(=O)c1ccc(C(=O)N2CCOCC2)nc1)C(C)C)C(=O)C(F)(F)C(F)(F)F (some centres undefined) | – | – | – | – | 61% | –
CC(C)C(NC(=O)[C@@H]1CCCN1C(=O)[C@@H](NC(=O)c1ccc(S(=O)(=O)N2CCOCC2)cc1)C(C)C)C(=O)C(F)(F)C(F)(F)F (some centres undefined) | – | – | – | inactive | 30% | –
CC(C)C(NC(=O)[C@@H]1CCCN1C(=O)[C@@H](NC(=O)CC(=O)N1CCOCC1)C(C)C)C(=O)C(F)(F)C(F)(F)F (some centres undefined) | – | – | – | – | – | inhibition in vivo at 25 mg/kg (Rattus norvegicus [18]): 41%; Ki (Neutrophil elastase [19]): 70 nM
CC(C)C(NC(=O)[C@@H]1CCCN1C(=O)[C@@H](NC(=O)c1ccc(C(=O)O)cc1)C(C)C)C(=O)C(F)(F)C(F)(F)F (some centres undefined) | – | – | – | inactive | -3% | –
CC(C)C(NC(=O)[C@@H]1CCCN1C(=O)[C@@H](NC(=O)c1ccc(NC(=O)N2CCOCC2)cc1)C(C)C)C(=O)C(F)(F)C(F)(F)F (some centres undefined) | 43 nM | 26% | – | inactive | – | –
CC(C)C(NC(=O)[C@@H]1CCCN1C(=O)[C@@H](NC(=O)CCc1cccnc1)C(C)C)C(=O)C(F)(F)C(F)(F)F (some centres undefined) | – | – | Active | – | 67% | –
CC(C)C(NC(=O)[C@@H]1CCCN1C(=O)[C@@H](NC(=O)C(C(=O)N1CCOCC1)C(C)C)C(C)C)C(=O)C(F)(F)C(F)(F)F (some centres undefined) | – | – | Active | – | 70% | –
